# From ChEMBL document CHEMBL2346654, “Discovery of biological evaluation of pyrazole/imidazole amides as mGlu5 receptor negative allosteric modulators” (Bioorg Med Chem Lett, 2013)
# Tests used:
# [1] = target: T1, Metabotropic glutamate receptor 5 (Homo sapiens, UniProt P41594); assay: Negative allosteric modulation of human mGluR5 expressed in HEK293 cells assessed as calcium mobilization by FLIPR assay; assay type: functional, cell-based
# Target sequence in this assay (P41594 whole entry): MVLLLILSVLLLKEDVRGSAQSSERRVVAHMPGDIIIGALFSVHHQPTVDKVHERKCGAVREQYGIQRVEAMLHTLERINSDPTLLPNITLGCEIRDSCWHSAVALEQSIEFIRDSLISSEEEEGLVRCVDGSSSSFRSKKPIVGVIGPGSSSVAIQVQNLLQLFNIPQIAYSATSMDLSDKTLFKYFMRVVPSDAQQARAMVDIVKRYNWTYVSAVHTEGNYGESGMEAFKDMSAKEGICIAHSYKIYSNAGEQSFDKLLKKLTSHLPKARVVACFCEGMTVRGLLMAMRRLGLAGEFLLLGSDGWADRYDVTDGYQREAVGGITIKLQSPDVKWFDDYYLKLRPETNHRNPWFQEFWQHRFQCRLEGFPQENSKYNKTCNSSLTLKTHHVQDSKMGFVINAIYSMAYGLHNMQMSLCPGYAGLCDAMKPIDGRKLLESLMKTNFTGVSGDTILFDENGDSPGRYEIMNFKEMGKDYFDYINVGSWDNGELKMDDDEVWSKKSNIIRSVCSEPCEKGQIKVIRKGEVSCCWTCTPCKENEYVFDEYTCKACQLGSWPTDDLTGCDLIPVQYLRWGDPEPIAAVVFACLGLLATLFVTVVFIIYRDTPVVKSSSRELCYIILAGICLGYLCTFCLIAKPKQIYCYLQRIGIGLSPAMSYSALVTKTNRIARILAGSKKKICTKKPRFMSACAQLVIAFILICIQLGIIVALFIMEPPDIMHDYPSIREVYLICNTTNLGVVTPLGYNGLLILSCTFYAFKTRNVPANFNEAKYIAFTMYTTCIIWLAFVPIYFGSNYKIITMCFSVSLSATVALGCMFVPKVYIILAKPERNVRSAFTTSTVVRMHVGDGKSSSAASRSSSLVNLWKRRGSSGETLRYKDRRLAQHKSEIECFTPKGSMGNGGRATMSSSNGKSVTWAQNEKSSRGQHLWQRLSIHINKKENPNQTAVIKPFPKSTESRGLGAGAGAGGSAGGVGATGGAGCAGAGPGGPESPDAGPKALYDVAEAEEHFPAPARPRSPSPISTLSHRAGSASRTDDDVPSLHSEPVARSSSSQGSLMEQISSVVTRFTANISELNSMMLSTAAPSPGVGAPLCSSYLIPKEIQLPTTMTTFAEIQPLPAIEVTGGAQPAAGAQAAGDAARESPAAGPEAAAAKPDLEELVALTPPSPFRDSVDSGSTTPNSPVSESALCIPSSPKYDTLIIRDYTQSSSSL
# [2] = Half life in mouse liver microsomes
# [3] = Half life in rat liver microsomes
# [4] = Half life in human liver microsomes
# Mus musculus = assay: Antidepressant activity in ICR mouse assessed as decrease in immobility time at 10 mg/kg, po administered 1 hr before test measured for 4 mins following training for 2 mins by forced swimming test; assay type: functional; design: scale not given: the % may be the effect or the level left
# Procedure, shortened: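 Mouse forced swim test: ICR mice dosed orally 1 h before testing; 2 min training, then immobility duration recorded over 4 min. Activity expressed as % decrease in immobility duration. Mean ± SEM, n = 8; Dunnett's multiple comparisons after one-way ANOVA (p < 0.05).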
# [5] = target: T1, Metabotropic glutamate receptor 5; assay: Negative allosteric modulation of human mGluR5 expressed in HEK293 cells assessed as calcium mobilization at 1 uM by FLIPR assay; assay type: functional, cell-based
# Target sequence in this assay (P41594 21-1212 limits assumed): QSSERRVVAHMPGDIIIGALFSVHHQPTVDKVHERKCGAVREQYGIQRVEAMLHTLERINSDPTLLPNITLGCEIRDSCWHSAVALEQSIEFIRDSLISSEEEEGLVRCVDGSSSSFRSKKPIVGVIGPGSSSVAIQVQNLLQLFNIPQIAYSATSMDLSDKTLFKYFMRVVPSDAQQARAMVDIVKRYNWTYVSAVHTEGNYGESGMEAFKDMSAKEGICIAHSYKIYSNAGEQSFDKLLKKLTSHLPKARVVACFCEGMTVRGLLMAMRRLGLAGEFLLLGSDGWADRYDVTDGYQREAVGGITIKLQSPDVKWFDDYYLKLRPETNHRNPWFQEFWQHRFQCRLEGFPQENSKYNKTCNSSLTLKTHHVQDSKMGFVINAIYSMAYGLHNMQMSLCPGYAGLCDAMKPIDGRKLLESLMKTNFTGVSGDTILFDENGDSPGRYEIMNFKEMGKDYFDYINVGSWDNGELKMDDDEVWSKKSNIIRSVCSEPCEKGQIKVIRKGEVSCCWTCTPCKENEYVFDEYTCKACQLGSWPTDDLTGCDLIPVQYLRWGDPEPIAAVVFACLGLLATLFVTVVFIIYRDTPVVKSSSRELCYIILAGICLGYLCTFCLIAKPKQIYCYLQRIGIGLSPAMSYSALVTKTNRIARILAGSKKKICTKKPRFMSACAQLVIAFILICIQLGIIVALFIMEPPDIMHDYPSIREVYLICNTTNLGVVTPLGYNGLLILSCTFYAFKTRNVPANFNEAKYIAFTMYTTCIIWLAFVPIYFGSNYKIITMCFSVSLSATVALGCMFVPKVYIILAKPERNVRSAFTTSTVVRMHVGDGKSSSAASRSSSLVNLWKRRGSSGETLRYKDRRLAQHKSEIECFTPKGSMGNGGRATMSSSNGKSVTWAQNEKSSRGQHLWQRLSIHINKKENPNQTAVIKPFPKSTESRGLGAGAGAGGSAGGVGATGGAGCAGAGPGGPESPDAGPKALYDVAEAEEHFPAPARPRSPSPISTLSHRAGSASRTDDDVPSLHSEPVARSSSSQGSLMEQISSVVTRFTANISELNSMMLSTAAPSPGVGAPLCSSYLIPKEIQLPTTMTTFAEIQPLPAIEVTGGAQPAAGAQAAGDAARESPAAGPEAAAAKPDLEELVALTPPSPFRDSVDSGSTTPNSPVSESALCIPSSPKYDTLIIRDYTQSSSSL
# [6] = Ratio of drug level in brain to plasma in Sprague-Dawley rat at 10 mg/kg, ip after 1 hr; assay type: ADME, organism-based; design: dose 10 mg/kg, route intraperitoneal; details: brain and plasma, read-out: BPR
# Procedure, shortened: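 Sprague–Dawley rats given a single 10 mg/kg intraperitoneal dose. Plasma and brain concentrations measured 1 h after dosing and expressed as a brain/plasma ratio.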
# Cytochrome P450 1A2 = Cytochrome P450 1A2 (Homo sapiens, UniProt P05177); assay: Inhibition of CYP1A2 (unknown origin) at 10 uM; assay type: ADME
# Cytochrome P450 3A4 = Cytochrome P450 3A4 (Homo sapiens, UniProt P08684); assay: Inhibition of CYP3A4 (unknown origin) at 10 uM; assay type: ADME
# Cytochrome P450 2D6 = Cytochrome P450 2D6 (Homo sapiens, UniProt P10635); assay: Inhibition of CYP2D6 (unknown origin) at 10 uM; assay type: ADME
# Cytochrome P450 2C9 = Cytochrome P450 2C9 (Homo sapiens, UniProt P11712); assay: Inhibition of CYP2C9 (unknown origin) at 10 uM; assay type: ADME
# hERG (KCNH2) = hERG (KCNH2) (Homo sapiens, UniProt Q12809); assay: Inhibition of human ERG at 10 uM
# [7] = Intrinsic clearance in human hepatocytes assessed per 10^6 cells; assay type: ADME, cell-based, Hepatocyte; details: read-out: CLH
# [8] = target: Metabotropic glutamate receptor 1 (Homo sapiens) (UniProt Q13255); assay: Inhibition of mGluR1 (unknown origin) at 10 uM
# Cytochrome P450 2C19 = Cytochrome P450 2C19 (Homo sapiens, UniProt P33261); assay: Inhibition of CYP2C19 (unknown origin) at 10 uM; assay type: ADME
# [9] = target: T1, Metabotropic glutamate receptor 5; assay: Negative allosteric modulation of human mGluR5 expressed in HEK293 cells assessed as calcium mobilization at 2 uM by FLIPR assay; assay type: functional, cell-based
# Target sequence in this assay (P41594 21-1212 limits assumed): as above
# Sequence of Cytochrome P450 2D6 (P10635 whole entry): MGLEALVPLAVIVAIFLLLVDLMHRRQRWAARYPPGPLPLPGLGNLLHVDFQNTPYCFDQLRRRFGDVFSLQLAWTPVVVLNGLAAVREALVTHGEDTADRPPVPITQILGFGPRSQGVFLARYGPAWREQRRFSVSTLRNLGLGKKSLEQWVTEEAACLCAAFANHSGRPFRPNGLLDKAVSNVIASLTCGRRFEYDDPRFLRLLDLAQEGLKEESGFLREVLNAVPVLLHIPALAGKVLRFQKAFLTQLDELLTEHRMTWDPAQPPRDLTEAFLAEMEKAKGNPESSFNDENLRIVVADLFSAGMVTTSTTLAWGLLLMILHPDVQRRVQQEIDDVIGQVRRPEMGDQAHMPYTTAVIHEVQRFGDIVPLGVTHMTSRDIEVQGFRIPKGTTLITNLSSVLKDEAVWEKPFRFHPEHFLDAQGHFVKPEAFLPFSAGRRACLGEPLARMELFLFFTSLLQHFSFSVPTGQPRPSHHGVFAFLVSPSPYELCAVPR
# Sequence of Metabotropic glutamate receptor 1 (Homo sapiens) (Q13255 19-1194 limits assumed): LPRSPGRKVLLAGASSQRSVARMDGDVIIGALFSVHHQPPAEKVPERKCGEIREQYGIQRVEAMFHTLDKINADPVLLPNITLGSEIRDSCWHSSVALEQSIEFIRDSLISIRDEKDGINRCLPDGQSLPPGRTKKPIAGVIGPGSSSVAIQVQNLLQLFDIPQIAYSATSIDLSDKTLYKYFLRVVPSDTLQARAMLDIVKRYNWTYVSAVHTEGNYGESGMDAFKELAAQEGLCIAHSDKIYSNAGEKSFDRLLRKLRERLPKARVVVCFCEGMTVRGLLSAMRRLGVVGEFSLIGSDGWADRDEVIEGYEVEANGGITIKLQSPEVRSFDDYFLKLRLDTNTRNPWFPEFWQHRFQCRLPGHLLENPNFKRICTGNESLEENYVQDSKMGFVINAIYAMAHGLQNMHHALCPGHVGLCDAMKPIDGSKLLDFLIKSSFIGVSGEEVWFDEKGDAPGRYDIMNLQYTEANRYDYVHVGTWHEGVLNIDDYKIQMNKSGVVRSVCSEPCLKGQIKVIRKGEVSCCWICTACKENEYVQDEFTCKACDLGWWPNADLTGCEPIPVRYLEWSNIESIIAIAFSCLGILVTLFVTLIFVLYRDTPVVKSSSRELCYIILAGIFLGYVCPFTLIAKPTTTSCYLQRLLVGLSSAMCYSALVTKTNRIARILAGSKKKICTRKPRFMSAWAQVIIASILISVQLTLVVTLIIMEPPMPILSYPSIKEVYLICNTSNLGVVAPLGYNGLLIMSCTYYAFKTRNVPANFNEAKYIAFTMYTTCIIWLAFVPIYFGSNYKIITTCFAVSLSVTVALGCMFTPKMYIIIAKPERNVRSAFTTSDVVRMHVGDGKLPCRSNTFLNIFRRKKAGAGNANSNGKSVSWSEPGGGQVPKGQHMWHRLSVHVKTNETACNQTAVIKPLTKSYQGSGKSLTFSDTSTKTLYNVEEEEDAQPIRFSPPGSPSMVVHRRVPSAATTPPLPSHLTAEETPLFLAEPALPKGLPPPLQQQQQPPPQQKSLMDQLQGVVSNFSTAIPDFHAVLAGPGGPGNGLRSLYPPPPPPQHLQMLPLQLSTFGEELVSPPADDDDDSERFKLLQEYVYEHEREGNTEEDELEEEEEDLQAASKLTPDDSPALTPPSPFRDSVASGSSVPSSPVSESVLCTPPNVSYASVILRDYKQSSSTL
# Sequence of Cytochrome P450 2C9 (P11712 whole entry): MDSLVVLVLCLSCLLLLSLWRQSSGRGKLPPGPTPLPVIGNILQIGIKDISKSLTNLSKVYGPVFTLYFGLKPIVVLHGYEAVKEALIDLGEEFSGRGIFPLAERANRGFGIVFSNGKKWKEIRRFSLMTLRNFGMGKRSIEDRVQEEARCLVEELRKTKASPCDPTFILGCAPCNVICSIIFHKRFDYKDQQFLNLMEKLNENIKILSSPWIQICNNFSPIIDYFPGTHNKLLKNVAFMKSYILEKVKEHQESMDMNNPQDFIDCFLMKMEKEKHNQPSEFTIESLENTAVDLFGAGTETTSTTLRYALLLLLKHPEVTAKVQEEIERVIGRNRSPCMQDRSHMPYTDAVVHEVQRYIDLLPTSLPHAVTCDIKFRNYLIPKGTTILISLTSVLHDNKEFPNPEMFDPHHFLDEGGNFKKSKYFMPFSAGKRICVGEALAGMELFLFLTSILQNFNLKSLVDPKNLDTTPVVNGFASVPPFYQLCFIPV
# Sequence of Cytochrome P450 2C19 (P33261 whole entry): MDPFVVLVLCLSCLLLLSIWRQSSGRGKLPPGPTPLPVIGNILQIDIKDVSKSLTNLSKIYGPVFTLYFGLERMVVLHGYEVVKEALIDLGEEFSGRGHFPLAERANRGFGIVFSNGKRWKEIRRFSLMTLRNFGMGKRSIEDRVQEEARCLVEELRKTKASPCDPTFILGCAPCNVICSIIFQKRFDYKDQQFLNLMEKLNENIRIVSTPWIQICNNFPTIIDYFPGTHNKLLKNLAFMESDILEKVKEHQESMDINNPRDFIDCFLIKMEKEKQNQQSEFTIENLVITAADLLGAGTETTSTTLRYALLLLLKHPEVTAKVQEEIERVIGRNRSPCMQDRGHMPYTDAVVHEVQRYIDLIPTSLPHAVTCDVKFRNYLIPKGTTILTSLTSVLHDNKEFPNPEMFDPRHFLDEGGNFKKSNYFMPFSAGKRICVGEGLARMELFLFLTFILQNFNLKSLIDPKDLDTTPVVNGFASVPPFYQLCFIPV
Compound,IC50 [1] [nM],half-life ([2]; microsomes) [h],half-life ([3]; microsomes) [h],half-life ([4]; microsomes) [h],half-life ([2]; liver microsomes) [h],half-life ([3]; liver microsomes) [h],half-life ([4]; liver microsomes) [h],Activity (Mus musculus) [%],other results
Cc1nc(C(=O)Nc2ccnc(Cl)c2)c(C)n1-c1ccc(F)cc1,62,5,1.57,3.75,,,,,
Cc1cccc(NC(=O)c2nn(C)c(OC3CCN(C)CC3)c2C)n1,,,,,,,,,inhibition [5]: -7.7%
Cc1nc(C#Cc2cccnc2)cs1,,,,,,,,14,
Cc1cccc(NC(=O)c2nn(C)c(OCc3ccc(F)cc3)c2C)n1,911,,,,,,,,
Cc1cccc(NC(=O)c2nc(C)n(-c3ccc(C(F)(F)F)cc3)c2C)n1,46.2,> 5,> 5,> 5,,,,,
Cc1cccc(NC(=O)c2nc(C)n(-c3ccc(Cl)cc3)c2C)n1,17.1,1.35,0.983,0.9,,,,,
Cc1cccc(NC(=O)c2nc(C)n(-c3ccc(F)cc3)c2C)n1,13,0.3,1.77,0.733,,,,52.1,
Cc1cccc(NC(=O)c2nn(C)c(-c3cccc(Cl)c3)c2C)n1,4.7,0.533,0.917,2,,,,,
Cc1cccc(NC(=O)c2nc(C)n(-c3ccc(Cl)c(Cl)c3)c2C)n1,5.8,,,,1.55,2.23,2.03,85.2,
O=C(Nc1cc(Cl)ccc1O)c1noc2c1CCC2,373,,,,,,,,
Cc1nc(C(=O)Nc2cccc(C(F)(F)F)n2)c(C)n1-c1ccc(F)cc1,173,,,,2.63,1.2,3.27,,
CCCc1c(C(=O)Nc2cccc(C)n2)nn(C)c1-c1ccccc1,,,,,,,,,inhibition [9]: 37%

# More lines, main results first:
IC50 [1] [nM],half-life ([2]; microsomes) [h],half-life ([3]; microsomes) [h],half-life ([4]; microsomes) [h],half-life ([2]; liver microsomes) [h],half-life ([3]; liver microsomes) [h],half-life ([4]; liver microsomes) [h],Compound,Activity (Mus musculus) [%],other results
94.5,1.4,1.27,1.28,,,,Cc1cc(NC(=O)c2nn(C)c(-c3ccc(F)cc3)c2C)ccn1,,
7.1,,,,> 5,> 5,> 5,Cc1c(C(=O)Nc2ccnc(Cl)n2)nn(C)c1-c1ccc(F)cc1,31.2,
3.8,,,,,,,Cc1cccc(NC(=O)c2nn(C)c(-c3ccc(Cl)cc3)c2C)n1,51.4,
41.6,,,,> 5,1.9,> 5,Cc1c(C(=O)Nc2ccnc(F)c2)nn(C)c1-c1ccc(F)cc1,15.5,
82.3,0.167,1.98,1.52,,,,Cc1ccnc(NC(=O)c2nn(C)c(-c3ccc(F)cc3)c2C)c1,,
56.3,> 5,2.68,> 5,,,,Cc1c(C(=O)Nc2ccnc(Cl)c2)nn(C)c1-c1ccc(F)cc1,39.1,
28,1.65,2.77,3.55,,,,Cc1nc(NC(=O)c2nn(C)c(-c3ccc(F)cc3)c2C)ccc1F,,
4.3,0.7,2.48,0.767,,,,Cc1cccc(NC(=O)c2nn(C)c(-c3ccc(F)c(F)c3)c2C)n1,58.8,
2.3,,,,3.25,2.47,1.78,Cc1cccc(NC(=O)c2nn(C)c(-c3ccc(Cl)c(Cl)c3)c2C)n1,45.8,
38,,,,3.23,> 5,> 5,Cc1cccc(NC(=O)c2nn(C)c(-c3ccc(C(F)(F)F)cc3)c2C)n1,18.5,
71,0.133,0.617,0.7,,,,Cc1cccc(NC(=O)c2nn(C)c(-c3ccncc3)c2C)n1,,
184,,,,0.267,3.65,> 5,Cc1c(C(=O)Nc2ccc(Cl)cn2)nn(C)c1-c1ccc(F)cc1,,
2700,,,,,,,Cc1cnc(NC(=O)c2nn(C)c(-c3ccc(F)cc3)c2C)s1,,
40.4,,,,4.63,2.75,4.72,Cc1nc(C(=O)Nc2ccnc(Cl)n2)c(C)n1-c1ccc(F)cc1,65.3,Kp at 1 h [6]: 1.63; inhibition (INH) (Cytochrome P450 1A2): Not Active; inhibition (INH) (Cytochrome P450 3A4): Not Active; inhibition (INH) (Cytochrome P450 2D6): Not Active; inhibition (INH) (Cytochrome P450 2C9): Not Active; inhibition at 10 µM (hERG (KCNH2)): 13%; hepatocyte CLint [7]: 0.99 µL/min/1e6 cells; inhibition [8]: 10%; inhibition (INH) (Cytochrome P450 2C19): Not Active
16.4,,,,1.93,1.8,1.92,Cc1c(C(=O)Nc2cccc(Cl)n2)nn(C)c1-c1ccc(F)cc1,12.6,
195,0.4,2.38,2.1,,,,Cc1c(C(=O)Nc2cc(Cl)ccn2)nn(C)c1-c1ccc(F)cc1,,
